ChEMBL document CHEMBL1828617, “The activity of dispiro peroxides against Fasciola hepatica” (2011)
Calls of active or inactive are those of the source. No cut-off for these calls is given here.

Tests used:
Fasciola hepatica [1] = assay: Antiparasitic activity against Fasciola hepatica infected in rat assessed as reduction in worm burden at 100 mg/kg, po administered as single dose measured after 6 days post treatment; format: functional; design: scale not given: the % may be the effect or the level left
In short: (§1)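 Rats harbouring adult F. hepatica, treated at 8–13 weeks post-infection with a single oral dose given as a suspension in 7% (v/v) Tween 80 and 3% (v/v) EtOH. Killed at day 6 post-treatment. Adult flukes recovered from bile ducts and livers. Worm burden reduction taken from mean total worm burdens of treated versus untreated control rats. Cures = rats cured/rats treated. Significance by Kruskal-Wallis test.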

Fasciola hepatica [2] = assay: Antiparasitic activity against Fasciola hepatica infected in rat assessed as cure rate at 100 mg/kg, po administered as single dose measured after 6 days post treatment; format: functional, organism-based; design: dose 100 mg/kg; in short: as §1
Fasciola hepatica [3] = assay: Antiparasitic activity against Fasciola hepatica infected in rat assessed as reduction in worm burden at 50 mg/kg, po administered as single dose measured after 6 days post treatment; format: functional; design: scale not given: the % may be the effect or the level left; in short: as §1
Fasciola hepatica [4] = assay: Antiparasitic activity against Fasciola hepatica infected in rat assessed as reduction in worm burden at 25 mg/kg, po administered as single dose measured after 6 days post treatment; format: functional; design: scale not given: the % may be the effect or the level left; in short: as §1
Fasciola hepatica [5] = assay: Antiparasitic activity against Fasciola hepatica infected in rat assessed as cure rate at 50 mg/kg, po administered as single dose measured after 6 days post treatment; format: functional, organism-based; design: dose 50 mg/kg; in short: as §1
Fasciola hepatica [6] = assay: Antiparasitic activity against Fasciola hepatica infected in rat assessed as cure rate at 25 mg/kg, po administered as single dose measured after 6 days post treatment; format: functional, organism-based; design: dose 25 mg/kg; in short: as §1

With `O=C(O)CC1CCC2(CC1)OOC1(CCCCC1)OO2` the Activity (Fasciola hepatica [1]) was 29% and the Activity (Fasciola hepatica [2]) was “inactive”.
For `O=C(O)[C@H]1CC[C@]2(CC1)OO[C@]1(O2)C2CC3CC(C2)CC1C3`, the Activity (Fasciola hepatica [1]) was 52% and the Activity (Fasciola hepatica [2]) was “inactive”.
With `O=C(O)c1ccc([C@H]2CC[C@]3(CC2)COC2(OO3)C3CC4CC(C3)CC2C4)cc1` (some centres undefined) the Activity (Fasciola hepatica [3]) was 100%, the Activity (Fasciola hepatica [4]) was 0% and the Activity (Fasciola hepatica [5]) was “Active”. For the same compound, the Activity (Fasciola hepatica [1]) was 100% and the Activity (Fasciola hepatica [2]) was “Active”.
Compound `O=C(O)c1ccc(C2CCC3(CC2)OOC2(OO3)C3CC4CC(C3)CC2C4)cc1` (centres undefined) has an Activity (Fasciola hepatica [1]) of 92%.
In the case of `O=C(O)C[C@H]1CC[C@]2(CC1)COC1(CCCCC1)OO2`, the Activity (Fasciola hepatica [1]) is reported as 95%.
In the case of `O=C(O)C[C@H]1CC[C@]2(CC1)COC1(OO2)C2CC3CC(C2)CC1C3` (some centres undefined), the Activity (Fasciola hepatica [3]) is reported as 100%, the Activity (Fasciola hepatica [4]) is reported as 88% and the Activity (Fasciola hepatica [5]) is reported as “Active”. The Activity (Fasciola hepatica [1]) was 100% and the Activity (Fasciola hepatica [2]) was “Active”.
For `O=C(O)c1ccc(C2CCC3(CC2)OOC2(O3)C3CC4CC(C3)CC2C4)cc1` (centres undefined), the Activity (Fasciola hepatica [3]) was 19%, the Activity (Fasciola hepatica [5]) was “inactive” and the Activity (Fasciola hepatica [1]) was 100%. For the same compound, the Activity (Fasciola hepatica [2]) was “Active”.
In the case of `O=C(O)C1CCC2(CC1)OOC1(CCCCC1)OO2`, the Activity (Fasciola hepatica [3]) is reported as 61%, the Activity (Fasciola hepatica [1]) is reported as 100% and the Activity (Fasciola hepatica [2]) is reported as “Active”.
With `O=C(O)CC1CCC2(CC1)OOC1(OO2)C2CC3CC(C2)CC1C3` (centres undefined) the Activity (Fasciola hepatica [3]) was 100%, the Activity (Fasciola hepatica [4]) was 71% and the Activity (Fasciola hepatica [5]) was “Active”. For the same compound, the Activity (Fasciola hepatica [6]) was “inactive”, the Activity (Fasciola hepatica [1]) was 100% and the Activity (Fasciola hepatica [2]) was “Active”.
`O=C(O)[C@H]1CC[C@]2(CC1)COC1(OO2)C2CC3CC(C2)CC1C3` (some centres undefined) gave an Activity (Fasciola hepatica [1]) of 61%.
For `O=C(O)[C@H]1CC[C@]2(CC1)COC1(CCCCC1)OO2`, the Activity (Fasciola hepatica [3]) was 71%, the Activity (Fasciola hepatica [5]) was “inactive” and the Activity (Fasciola hepatica [1]) was 100%. For the same compound, the Activity (Fasciola hepatica [2]) was “Active”.
With `O=C(O)[C@H]1CC[C@@]2(CC1)OOC1(CCCCC1)O2` the Activity (Fasciola hepatica [1]) was 26% and the Activity (Fasciola hepatica [2]) was “inactive”.
With `C[C@H]1[C@H](OC(=O)CCC(=O)O)O[C@@H]2O[C@@]3(C)CC[C@H]4[C@H](C)CC[C@@H]1[C@@]24OO3` [ARTESUNATE] the Activity (Fasciola hepatica [1]) was 30%.
`O=C(O)C[C@H]1CC[C@]2(CC1)OOC1(O2)C2CC3CC(C2)CC1C3` (some centres undefined) was tested, and the Activity (Fasciola hepatica [1]) was 100% and the Activity (Fasciola hepatica [2]) was “Active”.
For `O=C(O)C1CCC2(CC1)OOC1(OO2)C2CC3CC(C2)CC1C3` (centres undefined), the Activity (Fasciola hepatica [3]) was 48%, the Activity (Fasciola hepatica [1]) was 100% and the Activity (Fasciola hepatica [2]) was “Active”.
For `O=C(O)CC1CCC2(CC1)OCC1(OO2)C2CC3CC(C2)CC1C3` (centres undefined), the Activity (Fasciola hepatica [1]) was 0% and the Activity (Fasciola hepatica [2]) was “inactive”.
